Compounds with a hit are over-represented: about 2.2% of the library has one in this group of screens.
SIAE primary – inhibitors of human sialic acid acetylesterase SIAE | 370,000 compounds, 0.69% hits | SIAE FP-Rh probe binding, fluorescence polarization | AID 1053197 | Q9HAT2 | inhibition, % at 9.66 µM;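 active = inhibition above a cutoff: mean of compounds within the control limits plus 3 SD of those, cut at about 17% in these data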;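 note: 0% = plate median of compound wells and 100% = probe without SIAE protein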
TCR-CD3 inh – inhibitors of human TCR-CD3 interaction; TAMRA-labeled TCR probe fluorescence, biochemical; 360,000 compounds, 0.37% hits; inhibition, % at 9.4 µM; in the data active = inhibition above about 19%;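 note: recombinant mutant TCR 2C K166C tagged with TAMRA read by polarization; 0% = receptor in buffer alone and 100% = receptor with positive control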
mABHD4 FP – inhibitors of mouse ABHD4; Q8VD66; purified mABHD4, FP-Rh probe fluorescence polarization; inhibition, % at 8.92 µM; 370,000 compounds, 0.54% hits; AID 720543;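 active = inhibition exceeding the mean over every tested compound plus 3 SD, cut at about 30% in these data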;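 note: 0% = plate median of compound wells and 100% = S159A mutant with DMSO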
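Doses – 8.92 µM, single dose · Material – wild-type mouse ABHD4 protein · Replication – single well per compound (singlicate) · Measure – percent inhibition of probe binding, normalized to plate controls · Schedule – 45 min compound pre-incubation plus 60 min probe step, 25 °C · Detection – fluorescence polarization with parallel and perpendicular emission, 525/598 nm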
HTRA1 inh – blocks human HTRA1 serine peptidase; inhibition, % at 5.96 µM; recombinant HTRA1, FP-rhodamine activity-based probe, fluorescence polarization; Q92743; 340,000 compounds, 0.5% hits; AID 504803; in the data active = inhibition above about 36%;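 note: 0% = enzyme with DMSO and 100% = wells lacking enzyme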
TDP2 inh – blocks human TDP2 phosphodiesterase activity; O95551; recombinant TDP2, T5PNP hydrolysis, p-nitrophenol absorbance 415 nm; inhibition, % at 12.8 µM; 370,000 compounds, 0.34% hits;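 active = inhibition above the mean of all tested compounds plus 3 SD, set per campaign, cut at about 25% in these data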;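 note: 0% = DMSO with enzyme and 100% = buffer with substrate but no TDP2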
Target sequence (O95551 whole entry, looked up): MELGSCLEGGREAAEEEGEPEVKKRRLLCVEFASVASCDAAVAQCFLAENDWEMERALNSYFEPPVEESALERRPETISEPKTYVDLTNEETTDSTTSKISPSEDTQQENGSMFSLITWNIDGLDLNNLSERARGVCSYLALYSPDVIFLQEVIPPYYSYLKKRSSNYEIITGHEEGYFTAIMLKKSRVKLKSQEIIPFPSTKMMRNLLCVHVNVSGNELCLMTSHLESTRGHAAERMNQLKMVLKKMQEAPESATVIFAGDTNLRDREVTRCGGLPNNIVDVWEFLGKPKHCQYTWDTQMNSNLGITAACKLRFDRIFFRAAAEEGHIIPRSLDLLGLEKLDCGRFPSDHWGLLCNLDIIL
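Incubation: 2 h at 37 °C; Test system: recombinant human TDP2; Quantity: enzyme 120 nM; Read-out basis: percent inhibition; Medium: 50 mM Tris-HCl pH 7.5 with Mg2+, KCl, DTT, BSA; Repeats: single replicate; Compound: 12.8 µM single point, 1% DMSO; Signal: epi absorbance; Reagent: 5 mM T5PNP chromogenic substrate; Benchmarks: no-enzyme high, DMSO-plus-enzyme low.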
LEDGF integ inh – blocks HIV-1 LEDGF/p75-dependent DNA integration; TR-FRET IN-LEDGF/p75 DNA integration, Eu/Cy5; inhibition, % at 3.7 µM; 370,000 compounds, 0.64% hits;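 active = inhibition above the screen-wide mean plus 3 SD, cut at about 13% in these data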;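 note: signal is the Cy5 over europium emission ratio at 671 and 618 nm; 0% = plate median of compound wells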
* marks the source's active call; other numbers are inactive results; / = no result shown.

SMILES	SIAE primary	TCR-CD3 inh	mABHD4 FP	HTRA1 inh	TDP2 inh	LEDGF integ inh
Oc1ccc(N=C/C=C/c2cccc(Br)c2)cc1-c1nc2ccccc2s1	/	/	/	44*	/	/
CC(=O)c1cccc(NC(=O)N2CCc3ccccc3C2)c1	1	4	0	-19	4	2
O=C(O)c1cc(N/N=C/c2ccc(N3CCOCC3)s2)ccc1Cl	21*	7	44*	26	15	68*
C[C@H](O)[C@@H]1CN2CCc3ccc(-c4ccc5c(c4)OCO5)cc3[C@@H]2C[C@@H]1N(C)Cc1cc(Cl)cc(Cl)c1	-7	9	-8	/	-2	-3
O=C(Nc1ccccc1)Nc1ccc(Cl)c([N+](=O)[O-])c1	54*	1	-19	-21	-8	1
Cc1ccc(S(=O)(=O)Nc2cccc3ncccc23)cc1	2	-7	5	9	12	-4
CCOC(=O)C1CSCCS(=O)(=O)N1Cc1ccc(F)cc1F (configuration not stated)	-3	-1	4	/	-1	-3
O=C(COCc1ccccc1)NC1CCCCN(Cc2cccc(Cl)c2)C1=O (configuration not stated)	0	/	1	/	-5	4
CN1CCN(c2cc(N3CCN(C(=O)c4ccco4)CC3)c3c4c(onc24)-c2ccccc2C3=O)CC1	/	/	/	63*	/	/
O=C1Nc2ccccc2C1=Nc1ccc(S(=O)(=O)Nc2nccs2)cc1	5	11	42*	7	22	-2
CS(=O)(=O)Nc1ccc(C(=O)NCCc2ccccc2)cc1	19*	1	7	5	1	2
O=C(CSc1nnc(-c2ccco2)n1-c1ccc(Cl)cc1)Nc1ccccc1-c1ccccc1	-1	/	-2	/	-5	-3
CCCn1nnnc1SCC(=O)N1CCCC1	8	0	-2	6	4	1
CC(=O)Oc1ccc2c(c1)Oc1cc(OC(C)=O)ccc1C21OC(=O)c2ccccc21	/	/	/	124*	/	/
CCOC(=O)[C@@]12CCCC3=C1N(CCC3)C(=O)[C@H]2CC(=O)N1CCN(C(=O)C2CC2)CC1	0	/	0	/	-2	4
O=C1NN(c2ccc(F)c(Cl)c2)C(=O)/C1=C\c1cccc(OC(=O)c2cccs2)c1	-1	5	32*	35	-10	8
CCCN(CCC)Cc1cc(=O)oc2ccccc12	4	-6	3	/	5	-2
O=C(/C=C/c1ccc(Br)cc1)c1ccco1	3	3	-5	-10	14	1
CCC(C)[C@H]1CNCCN1CCC12CC3CC(CC(C3)C1)C2 (some centres not stated)	0	0	0	-4	1	0
CCN1CC=C2C(C#N)=C(N)C(C#N)(C#N)C(CCc3ccccc3)C2C1 (configuration not stated)	15	10	34*	28	-4	2
O=C(CN1CCN(c2ccccc2F)CC1)c1ccc(O)c(O)c1	1	4	10	21	12	64*
C/C(=N\NC(=O)c1ccc(N)cc1)C1CC1	4	9	0	5	12	-1
C[C@H](CO)N1C[C@H](C)[C@@H](CN(C)C(=O)Nc2ccc(C(F)(F)F)cc2)Oc2c(NC(=O)Nc3ccc(C(F)(F)F)cc3)cccc2C1=O	-152	20*	-83	-111	-8	-3
COc1cccc(C2NC(CCSC)(C(=O)O)C3C(=O)N(C(C)C)C(=O)C23)c1O (configuration not stated)	21*	-1	-2	-5	6	-3
Cc1ccc(C2C3CN(C(C)C)CC=C3C(C#N)=C(N)C2(C#N)C#N)cc1 (configuration not stated)	1	8	34*	3	7	4
SMILES	SIAE primary	TCR-CD3 inh	mABHD4 FP	HTRA1 inh	TDP2 inh	LEDGF integ inh
O=[N+]([O-])c1cc(Cl)c(O)c2ncccc12	13	1	18	55*	1	2
CCNC(=O)N(C)[C@H]1C[C@H]2c3[nH]c4c(-c5ccc6c(c5)OCO6)cccc4c3CCN2C(=O)[C@H]1[C@H](C)O	-7	-3	1	/	-7	-5
CC(=O)c1cc2c(cc1NC(=O)CCn1cnnn1)OCO2	5	-2	-5	-5	7	-3
COc1ccc(OCCCC(=O)OC(C)C(=O)Nc2ccc(S(N)(=O)=O)cc2)cc1 (configuration not stated)	-1	0	-5	-3	-7	35*
CC1(C)S[C@@H]2[C@H](NC(=O)C(C(=O)O)c3ccccc3)C(=O)N2[C@H]1C(=O)O (some centres not stated)	/	/	/	8	/	/
Cc1ccc(Nc2cc(C)nn2-c2nc(C)cc(=O)[nH]2)cc1	/	/	/	50*	/	/
COC(=O)C[C@@H]1CC[C@@H]2[C@H](COc3ccc(NC(=O)c4cccc(OC)c4)cc3C(=O)N2C)O1	-3	/	6	/	-5	-2
COc1cc2c(ccc3cc(OC)c(OC)c(O)c32)cc1O	17	39*	6	24	8	36*
CC(C)C1=CC2C3C(C(C(C)C)=CC(=O)[C@@]3(C)O)C1C(=O)C2(C)O (some centres not stated)	-1	-3	-8	/	4	0
COc1ccc2[nH]c3c(N4CCc5ccccc5C4)ncnc3c2c1	17	5	36*	-5	1	4
CCCNC(=O)C1(C)CCN1C(=O)C/C=C/c1ccccc1 (configuration not stated)	1	-1	2	/	3	3
CCCCCCCCN1C(=O)[C@@H](CC(=O)NCCc2ccccc2OC)C[C@@]2(C(=O)OC)C1=C[C@H](C1CCCC1)O[C@@H]2C	-1	-2	1	/	4	1
O=C(C1CCCN1S(=O)(=O)c1ccc(Cl)s1)N1CCN(c2ccccc2)CC1 (configuration not stated)	1	/	-1	/	0	-4
CN1CCN(S(=O)(=O)c2cccc(C(=O)Nc3sc4c(c3-c3nc5ccccc5[nH]3)CCCC4)c2)CC1	25*	-5	3	-8	-6	1
CCOC(=O)C1=C(Cc2ccc(OC)cc2)C(=O)c2ccccc2C1=O	/	/	/	-2	/	/
O=C(O)CSc1nnc(NC(=O)c2ccc3c(c2)OCO3)s1	0	2	2	6	-10	-3
O=[N+]([O-])c1cc([N+](=O)[O-])c2cc(-c3cccnc3)[nH]c2c1	-8	1	6	9	26*	4
O=C1C(Cl)=C(N2CCCC2)C(=O)N1c1ccccc1F	8	5	-1	4	15	-1
CCn1c(SCC(=O)c2ccc(O)c(O)c2)nnc1-c1ccccc1	7	16	18	28	-8	-6
O=S1(=O)N[C@@H](Cc2ccccc2)COc2cc(NCCCN3CCOCC3)ccc21	-3	-6	1	/	-5	1
CC(=O)c1cc(F)c(N2CCN(CCC#N)CC2)cc1C	27*	-3	3	-4	-6	-1
CC1=CC(O)(c2ccccn2)P(=O)(c2ccccc2)C=C1C (configuration not stated)	3	-6	4	/	-1	-2
Oc1ccc2c(c1)C1CCCC1(N1CCOCC1)O2 (configuration not stated)	9	11	34*	-5	5	31*

Bioassay records (PubChem)
